Screens from PubChem BioAssay.
Apaf1 inhib – inhibitors of human Apaf-1 apoptosome; 330,000 compounds, 0.71% hits; O14727; reconstituted apoptosome caspase-3 activity, DEVD-Rh110 fluorescence; inhibition, % at 20 µM; AID 489030; active means inhibition of at least 40% at 20 µM;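 further: plate controls were DMSO wells for no effect and DEVD-CHO caspase inhibitor wells for full effect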
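Medium: Hepes buffer, pH 7.5 / System: biochemical Apaf-1 apoptosome reconstitution / Measured by: Rh110 fluorescence, excitation 480 nm, emission 540 nm / Times: compound with Apaf-1, dATP, procaspase-3 30 min, then 50 min reaction, room temperature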
MEKK3 PB1 HTS – raises or lowers MEK5 binding to the human MEKK3 PB1 domain; Q99759; bead-based flow cytometry, Alexa488-MEK5 binding to MEKK3; actives lie on both sides; 0 = blocked by unlabeled MEK5, 100 = vehicle; binding response (% of control), % at 10 µM; 290,000 compounds, 1.4% hits;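 active means binding response more than 3 SD above or below the average of its plate-row segment, actives on both sides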;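 further: Alexa488 bead fluorescence after subtracting the streptavidin-only scavenger bead signal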
UBC13 inh – human UBC13 polyubiquitination inhibition; AID 485273; 330,000 compounds, 0.47% hits; UBC13 polyubiquitin chain formation, TR-FRET; P61088; inhibition, % at 20 µM; in the data active means inhibition above about 45%, passing the limit was not always enough
Target sequence (P61088 whole entry, looked up): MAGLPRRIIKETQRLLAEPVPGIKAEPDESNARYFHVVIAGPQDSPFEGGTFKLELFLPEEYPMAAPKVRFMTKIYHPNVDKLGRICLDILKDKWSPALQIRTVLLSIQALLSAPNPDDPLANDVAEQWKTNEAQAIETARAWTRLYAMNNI
MEKK2 mut-MEK5 – signal of MEK5 binding to mutant human MEKK2 PB1 domain; bead flow cytometry, Alexa488-MEK5 binding to MEKK2 mutant; percent response, % at 10 µM; 290,000 compounds, 0.35% hits; AID 1530; in the data active means percent response above about 24%, passing the limit was not always enough
MEKK2 WT-MEK5 – raises or lowers MEK5 binding to wildtype human MEKK2 PB1 domain; binding response (% of control), % at 10 µM; 290,000 compounds, 1.1% hits; AID 1531; bead flow cytometry, Alexa488-MEK5 binding to MEKK2 WT; actives lie on both sides; in the data active means binding response below about 67% or above about 130%
MEKK2wt confirm – raises or lowers MEK5 binding to wildtype human MEKK2, retest. binding response (% of control), % at 10 µM. shares compounds with MEKK3 PB1 HTS. bead flow cytometry, Alexa488-MEK5 binding to MEKK2 WT; actives lie on both sides. 5,900 compounds, 2.4% hits; in the data active means binding response below about 16% or above about 210%; inactive means in between
MEKK2mut-MEK5 – signal of MEK5 binding to mutant human MEKK2, retest. shares compounds with MEKK3 PB1 HTS. bead flow cytometry, Alexa488-MEK5 binding to MEKK2 mutant. percent response, % at 10 µM. 5,900 compounds, 2% hits. AID 1893; in the data active means percent response mostly above about 71%, no sharp cut-off; inactive means mostly below about 38%;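 further: higher means compound restores mutant binding toward wildtype level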
MEKK3-MEK5 inh – confirmation of inhibitors of MEK5 binding to human MEKK3; bead flow cytometry, Alexa488-MEK5 binding to MEKK3; stronger effect = lower value; AID 1894; shares compounds with MEKK3 PB1 HTS; 5,900 compounds, 1.8% hits; binding response (% of control), % at 10 µM;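 active means binding response below 72% of control, or above a set upper limit, though filed actives all read lower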;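 further: 100% = DMSO only wells and 0% = binding blocked by excess unlabeled MEK5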
* = called active by the depositor; · = not tested or not shown; [ ] = another dose, or the depositor's remark. An excerpt weighted towards active compounds, which were near 2.9% of everything screened.

SMILES	Apaf1 inhib	MEKK3 PB1 HTS	UBC13 inh	MEKK2 mut-MEK5	MEKK2 WT-MEK5	MEKK2wt confirm	MEKK2mut-MEK5	MEKK3-MEK5 inh
N#C/C(=C\c1ccc(C#N)cc1)C(=O)N1CCCC1	-15.7	71.0*[inhibitor]	1.6	-3.0	88.0	103.0	5.0	101.0
COC(=O)[C@@H](Cc1c[nH]c2ccccc12)NC(=O)CNC(=O)c1ccccc1OC	-8.2	101.0	3.2	1.0	100.0	·	·	·
Cc1cccc(OCC(=O)Nc2ccccc2C(=O)N2CCOCC2)c1	-0.2	130.0*	9.8	1.0	108.0	97.0	-1.0	98.0
CCOc1cc(NC(=S)NCC2CCCO2)c(OCC)cc1NC(=O)c1ccc(OC)cc1 (stereo not given)	23.4	130.0*	1.3	1.0	106.0	96.0	-1.0	103.0
CN(C)CCNC(NC(=O)c1cccs1)C(Cl)(Cl)Cl (stereo not given)	0.3	104.0	21.5	16.0	109.0	·	·	·
CC(=O)Nc1nnc(SCC(=O)N2CCN(Cc3ccccc3)CC2)s1	-3.0	75.0*[inhibitor]	6.4	3.0	105.0	103.0	-1.0	103.0
O=C(NCCSc1ccccc1)c1ccccc1Cl	11.1	156.0*	3.6	1.0	110.0	102.0	-2.0	104.0
C/C(=N\NC(=S)Nc1cccc(C)c1)c1ccco1	-1.3	7.0*[inhibitor]	6.5	-18.0	9.0*[inhibitor]	106.0	5.0	105.0
Cc1nnc(NC(=O)c2nn(CC(C)C)c(=O)c3ccccc23)s1	0.4	99.0	4.9	-2.0	107.0	·	·	·
Cc1cc(C(=O)NNC(=O)c2sccc2C)c(C)o1	3.0	·	0.3	·	·	·	·	·
Cc1ccc(C(C(=O)NC2CCCC2)N(Cc2ccc(F)cc2)C(=O)c2csnn2)o1 (stereo not given)	12.3	3.0*[inhibitor]	-20.8	-16.0	3.0*[inhibitor]	96.0	-9.0	96.0
Cn1c(OCc2cccnc2)nc2c1c(=O)n(Cc1ccccc1)c(=O)n2C	2.6	93.0	-0.9	-6.0	99.0	·	·	·
COc1ccccc1Nc1nnc(SCc2cc(=O)n3cc(C)ccc3n2)s1	0.5	142.0*	-10.2	1.0	111.0	90.0	-10.0	92.0
CC12CCCC[C@@H]1CCC1C2CCC2(C)C1CC[C@@]2(O)CNCCO (stereo not given in full)	18.4	106.0	38.6	25.0*	136.0*	107.0	10.0	87.0
COc1ccccc1CC(=O)NC1CC(C)(C)NC(C)(C)C1	4.2	·	-12.1	·	·	·	·	·
CNC[C@@H]1Oc2ccc(NC(=O)Nc3ccccc3)cc2C(=O)N([C@@H](C)CO)C[C@H]1C	12.1	·	16.5	·	·	·	·	·
Nc1nonc1-n1nnc(C(=O)N/N=C/c2cccc(Cl)c2)c1-c1cccs1	2.1	100.0	0.2	-1.0	99.0	·	·	·
CNC[C@H]1Oc2ccc(NC(=O)Nc3ccc4c(c3)OCO4)cc2C(=O)N([C@H](C)CO)C[C@@H]1C	12.3	·	21.2	·	·	·	·	·
CCOC(=O)C1CCCN(C(=O)CN2C(=O)/C(=C/c3ccc(OC)cc3)Oc3ccccc32)C1 (stereo not given)	16.2	99.0	24.3	-2.0	99.0	·	·	·
COc1cc(/C=N/S(=O)(=O)CCc2ccccc2)ccc1O	2.5	100.0	1.3	0.0	107.0	·	·	·
CCCCN1C(=O)C(=O)N(CC(=O)NC2CCCc3ccccc32)C1=O (stereo not given)	4.5	103.0	-3.3	-2.0	94.0	·	·	·
Nc1nc(Nc2ccccc2)n[nH]1	4.6	74.0*[inhibitor]	2.3	8.0	71.0	101.0	11.0	102.0
O=C(Nc1nc(-c2ccc(F)cc2)cs1)c1ccc(N2C(=O)CCC2=O)cc1	7.4	74.0*[inhibitor]	9.0	-7.0	79.0	93.0	-2.0	90.0
Cc1nn(C(C)C(=O)NCCCN2CCCCC2C)c(=O)c2c1sc1ccccc12 (stereo not given)	1.2	104.0	2.9	3.0	106.0	·	·	·
COc1ccccc1N(C)S(=O)(=O)c1ccc(C(=O)OCC(=O)c2c[nH]c3ccccc23)cc1	-10.3	104.0	-0.9	0.0	114.0	·	·	·
SMILES	Apaf1 inhib	MEKK3 PB1 HTS	UBC13 inh	MEKK2 mut-MEK5	MEKK2 WT-MEK5	MEKK2wt confirm	MEKK2mut-MEK5	MEKK3-MEK5 inh
COc1ccc(N2CC(C)Cn3c2nc2c3c(=O)n(Cc3ccccc3)c(=O)n2C)c(OC)c1 (stereo not given)	4.9	73.0*[inhibitor]	-13.8	-2.0	82.0	98.0	-7.0	105.0
O=C(COc1ccc2c(c1)CCC2)N1CCN(c2ccccc2F)CC1	18.1	142.0*	7.1	0.0	109.0	108.0	6.0	104.0
Cc1csc2c(NCCCN3CCOCC3)ncnc12	-2.6	137.0*	-5.5	27.0	136.0	104.0	3.0	104.0
Cc1n[nH]c(=S)n1-c1cccc(Cl)c1	0.1	74.0*[inhibitor]	4.1	-2.0	101.0	107.0	2.0	107.0
O=C(O)CNS(=O)(=O)c1ccc2c3c(cccc13)C(=O)N2	1.0	99.0	-7.1	-1.0	97.0	·	·	·
O=c1c([N+](=O)[O-])c(N2CCCCCC2)c2ccccc2n1-c1ccccc1	16.5	49.0*[inhibitor]	-7.9	·	·	101.0	1.0	105.0
CSc1ccccc1NC(=O)CSc1n[nH]c(C)c1[N+](=O)[O-]	-12.1	101.0	11.9	2.0	97.0	·	·	·
CC(C)CNC(=O)COc1ccc(Sc2ccc(OCC(=O)NCC(C)C)cc2)cc1	-5.9	103.0	-15.9	-1.0	102.0	·	·	·
COC(=O)c1ccc(C)c(-n2c(C)cc(C=O)c2C)c1	-0.6	150.0*	1.2	0.0	112.0	97.0	1.0	95.0
COc1ccccc1NC(=O)CSc1nc(N)c(C#N)cc1C#N	-2.8	130.0*	15.8	0.0	109.0	104.0	14.0	105.0
CN(C)c1nc(N)c([N+](=O)[O-])c(NCCO)n1	-12.3	103.0	5.5	2.0	103.0	·	·	·
COc1ccc(C2=NN(C(=O)c3cccs3)C(c3ccccc3O)C2)cc1 (stereo not given)	31.7	50.0*[inhibitor]	5.8	-15.0	48.0	90.0	-8.0	96.0
CC(=O)N1CC2(C)CN(C(C)=O)CC(C)(C1)C2	-4.4	91.0	4.9	0.0	94.0	·	·	·
Cn1c2c(c(=O)n(C)c1=O)C(C(F)(F)F)(C(F)(F)F)N=C(CCC1CCCCC1)N2	3.8	100.0	4.1	-1.0	101.0	·	·	·
CCC(=O)NNC(=S)NC(=O)c1ccc(C)cc1	-10.3	98.0	0.7	-11.0	93.0	·	·	·
COC(=O)c1ccc(NC(=O)CSc2nnc(COc3ccccc3)n2C)cc1	8.5	113.0	-3.0	24.0*	120.0	99.0	3.0	105.0
COc1ccc(S(=O)(=O)Nc2ccccc2N2CCOCC2)cc1OC	-7.6	·	3.6	·	·	·	·	·
